From ChEMBL document CHEMBL1129555, “Arylacetamide-derived fluorescent probes: synthesis, biological evaluation, and direct fluorescent labeling of kappa opioid receptors in mouse microglial cells” (J Med Chem, 1996)

Tests used:
[1] = target: Kappa-type opioid receptor (Mus musculus, UniProt P33534); test: Inhibitory activity against Opioid receptor kappa 1 in electrically stimulated mouse vas deferens (MVD) preparation.
Method in brief: (§1)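 Electrically stimulated guinea pig longitudinal ileal muscle or mouse vas deferens preparations, run per earlier work. The read-out is inhibition of twitch, given as IC50 (nM), arithmetic mean ± SEM of at least three experiments.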

[2] = target: T1, Kappa-type opioid receptor (Cavia porcellus, UniProt P41144); test: Inhibitory activity against Opioid receptor kappa 1 in electrically stimulated guinea pig longitudinal ileal muscle (GPI) preparation.; method in brief: as §1
[3] = target: T1, Kappa-type opioid receptor; test: Binding affinity towards Opioid receptor kappa 1 in guinea pig brain
Method in brief: (§2)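 Competition binding against radioligands in guinea pig brain membranes, modified from a published method. κ: 1 nM [³H]U69,593; µ: 2 nM [³H]DAMGO; δ1: 5 nM [³H]DPDPE; δ2: 2 nM [³H]DSLET. Ki values are geometric means of three experiments.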

Cavia porcellus [4] = species on record: Cavia porcellus; test: Percent recovery of twitch height after 30-40 washes with buffer using smooth guinea pig ileal muscle; type: functional; settings: Muscle tissue
Method in brief: (§3)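 After agonist treatment, the electrically stimulated guinea pig ileum or mouse vas deferens was washed 30-40 times with buffer alone. Percent recovery of twitch height was recorded, n = 1.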

Mus musculus = species on record: Mus musculus; test: Percent recovery of twitch height after 30-40 washes with buffer using mouse vas deferens preparation; type: functional; method in brief: as §3
Mu-type opioid receptor = Mu-type opioid receptor (Cavia porcellus, UniProt P97266); test: Binding affinity towards Opioid receptor mu 1 in guinea pig brain; method in brief: as §2
Cavia porcellus [5] = species on record: Cavia porcellus; test: Percent recovery after treatment with 500 nM of NTX and removal of NTX by 40 washes with buffer using smooth guinea pig ileal muscle; type: functional; settings: Muscle tissue
Method in brief: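 Agonist-treated guinea pig ileum was incubated with 500 nM naltrexone for 10 min. NTX was then removed by 40 washes with buffer, and recovery of electrically evoked twitch height was recorded as percent. n = 1.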

Kappa-type opioid receptor (Mus musculus, UniProt P33534), sequence (P33534 whole entry): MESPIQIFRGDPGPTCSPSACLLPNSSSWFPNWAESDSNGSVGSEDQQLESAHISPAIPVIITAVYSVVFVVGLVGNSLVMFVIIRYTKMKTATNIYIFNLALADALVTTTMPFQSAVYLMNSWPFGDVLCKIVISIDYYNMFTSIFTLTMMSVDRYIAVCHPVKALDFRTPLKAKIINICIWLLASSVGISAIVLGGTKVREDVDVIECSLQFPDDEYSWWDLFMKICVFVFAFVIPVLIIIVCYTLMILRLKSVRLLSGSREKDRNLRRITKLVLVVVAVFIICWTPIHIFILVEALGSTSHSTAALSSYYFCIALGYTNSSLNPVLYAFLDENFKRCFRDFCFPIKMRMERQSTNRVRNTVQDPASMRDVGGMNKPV
T1 sequence (P41144 whole entry): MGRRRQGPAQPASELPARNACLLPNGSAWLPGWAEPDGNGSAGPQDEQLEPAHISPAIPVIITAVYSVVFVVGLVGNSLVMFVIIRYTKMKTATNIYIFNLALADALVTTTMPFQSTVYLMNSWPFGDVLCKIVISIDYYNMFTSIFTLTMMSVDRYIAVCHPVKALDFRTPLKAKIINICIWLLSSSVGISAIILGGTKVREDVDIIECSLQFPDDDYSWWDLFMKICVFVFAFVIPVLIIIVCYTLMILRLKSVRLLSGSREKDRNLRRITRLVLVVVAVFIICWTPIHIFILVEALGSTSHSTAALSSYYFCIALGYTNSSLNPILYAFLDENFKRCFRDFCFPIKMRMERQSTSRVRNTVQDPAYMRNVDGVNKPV
Mu-type opioid receptor, sequence (P97266 whole entry): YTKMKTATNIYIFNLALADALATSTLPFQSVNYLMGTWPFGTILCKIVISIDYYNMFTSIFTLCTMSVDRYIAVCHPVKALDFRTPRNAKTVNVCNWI

SMILES	IC50 [1] [nM]	IC50 [2] [nM]	Ki [3] [nM]	Recovery (Cavia porcellus [4]) [%]	Recovery (Mus musculus) [%]	Ki (Mu-type opioid receptor) [nM]	Recovery (Cavia porcellus [5]) [%]
CN(C(=O)Cc1ccc(Cl)c(Cl)c1)C(CN1CCCC1)c1ccc(NC(=O)CNC(=O)C/N=C(S)\N=C2/C=CC(=C3c4ccc(O)cc4Oc4cc(O)ccc43)C(C(=O)O)=C2)cc1 (centres undefined)	170	48					
CN(C(=O)Cc1ccc(Cl)c(Cl)c1)[C@H](CN1CCCC1)c1cccc(NC(=O)C/N=C(S)/N=C2\C=CC(=C3c4ccc(O)cc4Oc4cc(O)ccc43)C(C(=O)O)=C2)c1	1.2	0.17	0.31	39	79	286	97
CN(C(=O)Cc1ccc(Cl)c(Cl)c1)[C@H](CN1CCCC1)c1cccc(NC(=S)Nc2ccc(-c3c4ccc(=O)cc-4oc4cc(O)ccc34)c(C(=O)O)c2)c1	1.2	0.37					
CN(C(=O)Cc1ccc(Cl)c(Cl)c1)[C@H](CN1CCCC1)c1cccc(N/C(S)=N/c2ccc(-c3c4ccc(=O)cc-4oc4cc(O)ccc34)c(C(=O)O)c2)c1				21	100		61
CN(C(=O)Cc1ccc(Cl)c(Cl)c1)[C@H](CN1CCCC1)c1ccccc1				20			32
CN(C(=O)Cc1ccc(Cl)c(Cl)c1)[C@H](CN1CCCC1)c1cccc(NC(=O)CNC(=O)C/N=C(S)/N=C2\C=CC(=C3c4ccc(O)cc4Oc4cc(O)ccc43)C(C(=O)O)=C2)c1	1.5	1.2		34	100		37
CN(C(=O)Cc1ccc(Cl)c(Cl)c1)C(CN1CCCC1)c1ccc(NC(=O)C/N=C(S)/N=C2\C=CC(=C3c4ccc(O)cc4Oc4cc(O)ccc43)C(C(=O)O)=C2)cc1 (centres undefined)	102	62					
CN(C(=O)Cc1ccc(Cl)c(Cl)c1)C(CN1CCCC1)c1ccc(NC(=O)CNC(=O)CNC(=O)CNC(=O)C/N=C(S)\N=C2/C=CC(=C3c4ccc(O)cc4Oc4cc(O)ccc43)C(C(=O)O)=C2)cc1 (centres undefined)	421	166					
CN(C(=O)Cc1ccc(Cl)c(Cl)c1)C(CN1CCCC1)c1ccc(N/C(S)=N/c2ccc(-c3c4ccc(=O)cc-4oc4cc(O)ccc34)c(C(=O)O)c2)cc1 (centres undefined)	12.6	5.2					
CN(C(=O)Cc1ccc(Cl)c(Cl)c1)[C@H](CN1CCCC1)c1cccc(NC(=O)CNC(=O)CNC(=O)CNC(=O)C/N=C(S)/N=C2\C=CC(=C3c4ccc(O)cc4Oc4cc(O)ccc43)C(C(=O)O)=C2)c1	6.5	0.15	0.91	44	100	631	131
